Measured values reported in ChEMBL document CHEMBL1139941, “Development of 6-benzyl substituted 4-aminocarbonyl-1,4-diazepane-2,5-diones as orally active human chymase inhibitors” (Bioorg Med Chem Lett, 2007).
Blank lines part the entries; values can stand above or below the molecule they belong to.

Columns and labels:
[1] = Stability in aqueous solution in pH 7 at 10 uM; type: physicochemical
Method in brief: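 Compound at 10 µM incubated at 37 °C in 0.1 M phosphate buffer, pH 7.0, sampled at 0, 4 and 8 h; fraction remaining quantified by HPLC and reported as half-life.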

[2] = Inhibition of bovine alpha chymotrypsin; parameters: species or system Bos taurus
Cathepsin G = biological target: T1, Cathepsin G (Homo sapiens, UniProt P08311); assay: Inhibition of human cathepsin G
T1 sequence (P08311 whole entry): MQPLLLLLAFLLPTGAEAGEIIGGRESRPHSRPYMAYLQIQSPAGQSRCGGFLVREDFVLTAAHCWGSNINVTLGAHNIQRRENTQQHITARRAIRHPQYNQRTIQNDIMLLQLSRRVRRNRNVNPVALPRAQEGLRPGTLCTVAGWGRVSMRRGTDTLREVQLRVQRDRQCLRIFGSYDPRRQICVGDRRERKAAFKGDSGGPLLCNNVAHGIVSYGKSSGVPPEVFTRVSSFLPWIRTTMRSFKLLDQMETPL

[3] = Inhibition of bovine trypsin; parameters: species or system Bos taurus
[4] = Inhibition of human elastase
Mus musculus [5] = assay: Inhibition of DNFB-induced ear edema in mouse chronic dermatitis model at 10 mg/kg, po after 24 hrs relative to control; type: functional
Method in brief: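 Mouse chronic dermatitis model: DNFB painted repeatedly; compound dosed orally at 10 mg/kg once daily throughout the experimental period. Ear thickness read 24 h after the sixth DNFB painting; inhibition ratio calculated versus vehicle, significance by Student's t test.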

Chymase = biological target: T2, Chymase (Homo sapiens, UniProt P23946); assay: Inhibition of human recombinant chymase
T2 sequence (P23946 whole entry): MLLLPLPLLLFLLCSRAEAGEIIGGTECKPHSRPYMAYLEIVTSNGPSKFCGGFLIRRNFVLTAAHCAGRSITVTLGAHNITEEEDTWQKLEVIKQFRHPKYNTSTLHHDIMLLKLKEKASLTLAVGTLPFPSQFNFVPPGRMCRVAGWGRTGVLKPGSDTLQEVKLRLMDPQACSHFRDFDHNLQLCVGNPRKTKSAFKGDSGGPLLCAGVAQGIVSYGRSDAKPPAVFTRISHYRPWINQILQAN

Mus musculus [6] = assay: Inhibition of DNFB-induced ear edema in mouse chronic dermatitis model at 10 mg/kg, ip after 24 hrs relative to control; type: functional; conditions: route intraperitoneal
Method in brief: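 Chronic dermatitis in mice induced by repeated DNFB painting; intraperitoneal dosing at 10 mg/kg once daily over the experimental period. Ear thickness measured 24 h after sixth DNFB application, expressed as inhibition ratio against vehicle group; Student's t test.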

SMILES: CC[C@@H](NC(=O)N1CC(=O)NC[C@@H](Cc2cc(Cl)ccc2OC)C1=O)c1cccc(C(=O)O)c1
half-life at 10 µM [1]: 7.4 h | IC50 [2]: 56 µM | IC50 (Cathepsin G): 8 µM | IC50 [3]: > 100 µM | IC50 [4]: > 100 µM | inhibition in vivo at 10 mg/kg (Mus musculus [5]): 22.9%

SMILES: CC[C@@H](NC(=O)N1CC(=O)NC[C@@H](Cc2cc(Cl)ccc2OC)C1=O)c1ccc(C(=O)O)c(N)c1
half-life at 10 µM [1]: 6.7 h | IC50 [2]: > 100 µM | IC50 (Cathepsin G): 16 µM | IC50 [3]: > 100 µM | IC50 [4]: > 100 µM | inhibition in vivo at 10 mg/kg (Mus musculus [5]): 29.7%

SMILES: CC[C@@H](NC(=O)N1CC(=O)NC[C@H](Cc2cc(Cl)ccc2OC)C1=O)c1ccc(C(=O)O)c(N)c1
half-life at 10 µM [1]: 6.1 h | IC50 [2]: 23 µM | IC50 (Cathepsin G): 28 µM | IC50 [3]: > 100 µM | IC50 [4]: > 100 µM | inhibition in vivo at 10 mg/kg (Mus musculus [5]): 35.8%

SMILES: COc1ccc(Cl)cc1CC1CNC(=O)CN(C(=O)NCc2ccccc2)C1=O (racemic)
half-life at 10 µM [1]: 6.8 h

SMILES: COc1ccc(Cl)cc1CC1CNC(=O)CN(C(=O)NCCc2ccccc2)C1=O (racemic)
half-life at 10 µM [1]: 12.9 h

SMILES: COc1ccc(Cl)cc1CC1CNC(=O)CN(C(=O)NC(c2ccccc2)c2ccccc2)C1=O (racemic)
IC50 (Chymase): > 100 µM | half-life at 10 µM [1]: 16.5 h

SMILES: COc1ccc(Cl)cc1CC1CNC(=O)CN(C(=O)N(C)Cc2ccccc2)C1=O (racemic)
IC50 (Chymase): > 100 µM | half-life at 10 µM [1]: > 48 h

SMILES: C[C@]12C=CC(=O)C=C1CC[C@@H]1[C@@H]2[C@@H](O)C[C@@]2(C)[C@H]1CC[C@]2(O)C(=O)CO [PREDNISOLONE]
inhibition in vivo at 10 mg/kg (Mus musculus [6]): 54.6%

Second part, the molecule after the results:

half-life at 10 µM [1]: 6.3 h
SMILES: CCC(NC(=O)N1CC(=O)NCC(Cc2cc(Cl)ccc2OC)C1=O)c1ccccc1 (centres undefined)

half-life at 10 µM [1]: 8 h
SMILES: COc1ccc(Cl)cc1CC1CNC(=O)CN(C(=O)NC(c2ccccc2)C(C)C)C1=O (centres undefined)

half-life at 10 µM [1]: 6.2 h
SMILES: COc1ccc(Cl)cc1CC1CNC(=O)CN(C(=O)NC(C)c2ccccc2)C1=O (centres undefined)

half-life at 10 µM [1]: 7.6 h
SMILES: CCCC(NC(=O)N1CC(=O)NCC(Cc2cc(Cl)ccc2OC)C1=O)c1ccccc1 (centres undefined)
